Screening data (PubChem)
Cneo AK release = Cryptococcus neoformans cell lysis inducers, primary screen, AK release luminescence, single concentration. C. neoformans lysis, adenylate kinase release luminescence, 4 h; normalised: neutral wells 0, clomiphene wells 100. lysis activity, % at 15 µM. hit rate 0.2% among 360,000. AID 651654, 2012;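 active = mean lysis activity across replicates of at least 80%, whatever share of replicates individually reach that level; inactive = mean lysis activity below 80%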
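Test system: log-phase Cryptococcus neoformans yeast cells. Input: 5 × 10^6 yeast cells/mL. Medium: fresh YPD growth medium. Doses: single dose. Incubation: static 4 h at 37 °C with compound, 1 h detection. Measured by: luminescent adenylate kinase detection reagent. Read-out: signal increase indicating cell lysis. Benchmarks: Clomiphene.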
XiGFP reactiv = activators of inactive X chromosome reactivation, primary screen, imaging, XiGFP fibroblasts, GFP high-content imaging, set 2; AID 743238, 2013; XiGFP mouse fibroblasts, % GFP-positive cells imaging, 3 d; cells co-treated with 5-aza-dC sensitizer; scaled so ellipticine positive control = 100%; hit rate 0.055% among 360,000; activation, % at 7.58 µM;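 active = mean normalized replicate activation at least 10% and every replicate at or above 10%; inconclusive = only one of the two criteria met; inactive = mean below 10% and not all replicates reach 10%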;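 also: 0% = median of on-plate neutral control wells and 100% = ellipticine 6 µM median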
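System: XiGFP fibroblasts, SV40-immortalized. Medium: DMEM plus 5-aza-dC sensitizer. Doses: single point. Timing: 3 d treatment, 15 min room-temperature fixation. Control set: ellipticine 6 µM.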
FN deposition inh = inhibitors of fibronectin matrix deposition, primary screen, AH1F cells, Alexa488-fibronectin fluorescence, plate reader; inhibition, % at 12.6 µM; AID 743247, 2014; hit rate 0.086% among 350,000; AH1F fibroblasts, overnight;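 active = mean inhibition across replicates of 30% or more, regardless of how many single replicates reach that level; inconclusive = mean under 30% yet at least half of replicates reach 30%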;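 also: positive control wells lacked labelled fibronectin entirely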
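Assay system: AH1F fibroblast monolayer, labelled fibronectin deposition. Amount: 10000 cells per well. Also added: labelled fibronectin 24 nM. Compound: single-point pinned compound. Incubation: cell attachment 1 h, compound and FN exposure overnight. Detection: fluorescence after three HBSS washes, excitation 485 nm, emission 525 nm. Read-out: inhibition of fibronectin deposition signal.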
F508del corr = F508del CFTR correction, initial screen, CFBE line, single point; CFBE cells, YFP halide quenching; stimulated with forskolin plus potentiator P3; % fluorescence drop versus neutral controls; activity (quench increase), % at 7.58 µM; hit rate 0.36% among 350,000; AID 720511, 2013;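 active = mean added fluorescence quench of at least 8% versus neutral control, with both replicates also reaching 8%; inconclusive = only one of the mean or replicate conditions met; inactive = mean below 8% and not both replicates reaching 8%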;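 also: cells transiently co-express mutant CFTR-F508del with the halide-sensitive YFP; corrector assay measuring rescue of mutant channel to the surface after 24 h compound exposure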
DENV2 CPE = inhibitors of DENV2 cytopathic effect, primary screen, cell-based, plate reader, single concentration. hit rate 1.7% among 350,000. DENV2-infected cells, cytopathic effect rescue. CPE inhibition, % at 9.99 µM; in the data active = CPE inhibition above about 20%, passing the limit was not always enough; inconclusive = no clear call, values can overlap the other calls; tested in BHK-21 cells;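 also: 0% = median of neutral control wells and 100% = median of positive control wells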
PGC1a acetyl inh = inhibitors of PGC1a acetylation signal, primary screen, cell-based, U2OS, AlphaScreen, inhibitor mode; AlphaScreen anti-acetyl-lysine; with virally co-expressed GCN5 acetyltransferase; inhibition, % at 15.6 µM; hit rate 0.17% among 350,000;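 active = every replicate shows inhibition of at least 40%; inconclusive = mean inhibition at least 40% but some replicate below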;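 also: 0% = neutral control wells and 100% = positive control wells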
The depositor's hits bear a star. An excerpt weighted towards active compounds, which were near 1.9% of everything screened.

CC(=O)O[C@H]1C(=O)[C@@]2(C)[C@H]([C@H](OC(=O)c3ccccc3)[C@]3(O)C[C@H](OC(=O)[C@H](O)[C@@H](NC(=O)c4ccccc4)c4ccccc4)C(C)=C1C3(C)C)[C@]1(OC(C)=O)CO[C@@H]1C[C@@H]2O was read as Cneo AK release -2, XiGFP reactiv 0, FN deposition inh 23, F508del corr 4 and DENV2 CPE 4.
For C[C@@H]1CN([C@@H](C)CO)C(=O)c2cc(NC(=O)CCCCCC(=O)Nc3ccccc3N)ccc2O[C@@H]1CN(C)C(=O)Nc1ccc2c(c1)OCO2 the results were XiGFP reactiv 0, F508del corr 0, DENV2 CPE 30* and PGC1a acetyl inh -6.
Screening O=C(CCNS(=O)(=O)c1ccccc1C(F)(F)F)N1CCN(C(c2ccccc2)c2ccccc2)CC1 returned Cneo AK release 1, XiGFP reactiv 0, FN deposition inh 2, F508del corr 0, DENV2 CPE 92* and PGC1a acetyl inh -3.
O=C(c1cc(C2CC2)nn1-c1ccccc1)N1CCN(Cc2ccc(Cl)cc2)CC1 was read as Cneo AK release 2, XiGFP reactiv 0, FN deposition inh 3, F508del corr -1, DENV2 CPE 0 and PGC1a acetyl inh -2.
`C[C@H]1CN([C@@H](C)CO)C(=O)Cc2cc(NC(=O)Nc3ccc4c(c3)OCO4)ccc2O[C@H]1CN(C)S(C)(=O)=O` gave Cneo AK release -2, XiGFP reactiv 0, F508del corr 0, DENV2 CPE 10 and PGC1a acetyl inh -8.
For Cc1cccc(-c2ccc([C@H]3[C@H]4CN(C(=O)c5ccncc5)CCCCN4[C@H]3CO)cc2)c1 the results were Cneo AK release 5, XiGFP reactiv 0, F508del corr 0, DENV2 CPE 22* and PGC1a acetyl inh 1.
For COc1ccc(OC)c(Nc2nc(-c3sc(NC(=O)C(C)(C)C)nc3C)cs2)c1 the results were Cneo AK release 0, XiGFP reactiv 0, FN deposition inh -17, F508del corr 8.0*, DENV2 CPE -15 and PGC1a acetyl inh -10.
For O=C(Cc1ccc(Cl)c(Cl)c1)OCC(=O)c1ccc[nH]1 the results were Cneo AK release 0, FN deposition inh -9 and PGC1a acetyl inh 1.
O=C(NCc1ccc(F)cc1)[C@H]1[C@H](CO)[C@H]2Cn3c(cccc3=O)[C@@H]1N2CC1CC1 was read as Cneo AK release -1, XiGFP reactiv 0, F508del corr -1 and DENV2 CPE -1.
For CC(=O)N(C)C[C@@H]1Oc2cc(-c3ccccc3F)ccc2S(=O)(=O)N([C@@H](C)CO)C[C@@H]1C the results were Cneo AK release -2, XiGFP reactiv 0, FN deposition inh -8, F508del corr -1, DENV2 CPE -5 and PGC1a acetyl inh -7.
C[C@H]1CN([C@@H](C)CO)C(=O)c2ccccc2-c2ccccc2CO[C@H]1CN(C)C(=O)Nc1cccc(F)c1 was read as Cneo AK release 2, XiGFP reactiv -1, FN deposition inh 0, F508del corr -4, DENV2 CPE 7 and PGC1a acetyl inh -7.
`C[C@@H]1CCCCO[C@@H](CN(C)Cc2ccc(C(F)(F)F)cc2)[C@@H](C)CN([C@H](C)CO)C(=O)c2cc(NC(=O)CCCN(C)C)ccc2O1` gave Cneo AK release -1, XiGFP reactiv -1, F508del corr 1, DENV2 CPE 4 and PGC1a acetyl inh -1.
For O=C(Cc1cccnc1)N1CC2(C1)[C@@H](c1ccccc1)[C@@H](CO)N2C(=O)C1CCOCC1 the results were XiGFP reactiv 0, FN deposition inh -7, F508del corr -1, DENV2 CPE 22* and PGC1a acetyl inh 12.
